Assay results as given in paper PMC8757366 (ACS Omega, 2021).
Square brackets hold non-standard residues; d marks the D form. Peptide text beside a SMILES is read from it. * marks the point of attachment. Phe(3,4-(OMe)2) = COc1ccc(C[C@H](N)C(=O)O)cc1OC; Phe(F5) = N[C@@H](Cc1c(F)c(F)c(F)c(F)c1F)C(=O)O; Lys(Et,iPr) = CCN(CCCC[C@H](N)C(=O)O)C(C)C; Cha = N[C@@H](CC1CCCCC1)C(=O)O; Nicotinoyl = O=C(c1cccnc1)*; X1 = Nc1cc(C(=O)*)ccc1Br

Columns and labels:
CBX5 chromodomain = CBX5 chromodomain (Homo sapiens, UniProt P45973); assay: TR-FRET competition assay, CBX5; format: binding; conditions: for affinity improvement toward CBX5 over UNC5191 by TR-FRET: compared to UNC5191; for selectivity for CBX5 over CBX7: from TR-FRET IC50 values
Method in brief: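 Competition of biotinylated peptide tracer P42 from His-tagged chromodomain: CBX5 30 nM with 30 nM tracer, MPP8 25 nM with 50 nM tracer. Detection with 10 nM ULight-anti-6xHis and 2 nM Eu-streptavidin in 20 mM Tris pH 7.5, 150 mM NaCl, 0.05% Tween 20, 2 mM DTT. 1 h equilibration in dark; 665/615 nm ratio. 0–100% scale against DMSO and 100 μM UNC5241. Four-parameter IC50 fit; mean ± SD of three replicates.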

CBX5 (HP1α) chromodomain = CBX5 (HP1α) chromodomain (Homo sapiens, UniProt P45973); assay: Isothermal titration calorimetry; format: binding; conditions: for Kd: CBX5 ITC Kd, 25 °C
Method in brief: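 Run at 25 °C in 25 mM Tris–HCl pH 7.5, 150 mM NaCl, 2 mM β-mercaptoethanol. His-tagged chromodomain expressed in E. coli and purified by Ni affinity and size exclusion; concentration by Edelhoch method. Typically 50 μM protein with 0.5 mM compound or 100 μM with 1.0 mM, always 10:1. One 0.2 μL injection, then 26 × 1.5 μL at 180 s spacing; first point deleted; one-site fit. Mean ± SD of at least two replicates.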

Chain of CBX5 (HP1α) chromodomain (P45973 18-75): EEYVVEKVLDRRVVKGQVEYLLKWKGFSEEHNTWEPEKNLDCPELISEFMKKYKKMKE
Chain of CBX5 chromodomain (P45973 18-75): as above

Structure (SMILES) | affinity improvement toward CBX5 over UNC5191 by TR-FRET (CBX5 chromodomain) | selectivity for CBX5 over CBX7 (CBX5 chromodomain) | Kd (CBX5 (HP1α) chromodomain; one site binding model) | further results
CCN(CCCC[C@H](NC(=O)[C@H](CC(C)C)NC(=O)[C@H](C)NC(=O)[C@H](Cc1c(F)c(F)c(F)c(F)c1F)NC(=O)c1cccnc1)C(=O)N[C@@H](CO)C(N)=O)C(C)C [UNC4869, N-((8S,11S,14S,17S)-8-(((S)-1-Amino-3-hydroxy-1-oxopropan-2-yl)carbamoyl)-3-ethyl-11-isobutyl-2,14-dimethyl-10,13,16-trioxo-18-(perfluorophenyl)-3,9,12,15-tetraazaoctadecan-17-yl)nicotinamide] (Nicotinoyl-[Phe(F5)]AL[Lys(Et,iPr)]S-NH2) | about 3 fold | 26 fold |  | 
CCN(CCCC[C@H](NC(=O)[C@H](Cc1ccc(OC)c(OC)c1)NC(=O)[C@H](C)NC(=O)[C@H](CC1CCCCC1)NC(=O)c1ccc(Br)c(N)c1)C(=O)N[C@@H](CO)C(N)=O)C(C)C [UNC7047, 3-Amino-N-((8S,11S,14S,17S)-8-(((S)-1-amino-3-hydroxy-1-oxopropan-2-yl)carbamoyl)-18-cyclohexyl-11-(3,4-dimethoxybenzyl)-3-ethyl-2,14-dimethyl-10,13,16-trioxo-3,9,12,15-tetraazaoctadecan-17-yl)-4-bromobenzamide] (X1-[Cha]A[Phe(3,4-(OMe)2)][Lys(Et,iPr)]S-NH2) | 80 fold |  |  | IC50 (CBX5 chromodomain): 0.079 ± 0.04 µM; Kd (CBX5 (HP1α) chromodomain; mean ± SD of three replicates): 0.237 ± 0.068 µM; potency for CBX5 relative to UNC5191 by ITC (CBX5 (HP1α) chromodomain; ITC Kd compared to UNC5191): 30 fold
CCN(CCCC[C@H](NC(=O)[C@H](CC(C)C)NC(=O)[C@H](C)NC(=O)[C@H](Cc1ccccc1)NC(=O)c1cccnc1)C(=O)N[C@@H](CO)C(N)=O)C(C)C [UNC5191, N-((8S,11S,14S,17S)-8-(((S)-1-Amino-3-hydroxy-1-oxopropan-2-yl)carbamoyl)-3-ethyl-11-isobutyl-2,14-dimethyl-10,13,16-trioxo-18-phenyl-3,9,12,15-tetraazaoctadecan-17-yl)nicotinamide] (Nicotinoyl-FAL[Lys(Et,iPr)]S-NH2) |  |  | 6.93 ± 0.82 µM | 
CCN(CCCC[C@H](NC(=O)[C@H](Cc1ccccc1)NC(=O)[C@H](C)NC(=O)[C@H](Cc1ccccc1)NC(=O)c1cccnc1)C(=O)N[C@@H](CO)C(N)=O)C(C)C [UNC6384, N-((8S,11S,14S,17S)-8-(((S)-1-Amino-3-hydroxy-1-oxopropan-2-yl)carbamoyl)-11-benzyl-3-ethyl-2,14-dimethyl-10,13,16-trioxo-18-phenyl-3,9,12,15-tetraazaoctadecan-17-yl)nicotinamide] (Nicotinoyl-FAF[Lys(Et,iPr)]S-NH2) |  |  | 3.38 µM | 
CCN(CCCC[C@H](NC(=O)[C@H](Cc1ccc(OC)c(OC)c1)NC(=O)[C@H](C)NC(=O)[C@H](Cc1ccccc1)NC(=O)c1cccnc1)C(=O)N[C@@H](CO)C(N)=O)C(C)C [UNC6392, N-((8S,11S,14S,17S)-8-(((S)-1-Amino-3-hydroxy-1-oxopropan-2-yl)carbamoyl)-11-(3,4-dimethoxybenzyl)-3-ethyl-2,14-dimethyl-10,13,16-trioxo-18-phenyl-3,9,12,15-tetraazaoctadecan-17-yl)nicotinamide] (Nicotinoyl-FA[Phe(3,4-(OMe)2)][Lys(Et,iPr)]S-NH2) |  |  | 1.27 µM | potency for CBX5 relative to UNC6384 by ITC (CBX5 (HP1α) chromodomain; ITC Kd compared to UNC6384): 2 fold
CCN(CCCC[C@H](NC(=O)[C@H](CC(C)C)NC(=O)[C@H](C)NC(=O)[C@H](CC1CCCCC1)NC(=O)c1cccnc1)C(=O)N[C@@H](CO)C(N)=O)C(C)C [UNC6383, N-((8S,11S,14S,17S)-8-(((S)-1-Amino-3-hydroxy-1-oxopropan-2-yl)carbamoyl)-18-cyclohexyl-3-ethyl-11-isobutyl-2,14-dimethyl-10,13,16-trioxo-3,9,12,15-tetraazaoctadecan-17-yl)nicotinamide] (Nicotinoyl-[Cha]AL[Lys(Et,iPr)]S-NH2) |  | 11 fold |  | 
